Screens (PubChem BioAssay)
Only some compounds are listed: those with a hit (about 4.7% of all), similar ones and a draw of the others.
NR3A LBD binder: modulates the human NR3A ligand-binding domain; NR3A LBD differential scanning fluorimetry, Tm shift; 0% = protein alone, 100% = glycine-bound protein; Tm shift relative to glycine control, % at 25 µM; hit rate 2.5% among 340,000; AID 1259313;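 active = melting temperature shift of at least 10% of the positive control shift, at one fixed dose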
ADAM17 inh: inhibitors of human ADAM17 | recombinant ADAM17, EDANS/DABCYL FRET peptide cleavage | hit rate 0.83% among 370,000 | AID 720648 | inhibition, % at 6.95 µM;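 active = inhibition above the mean of compounds lying between control limits plus 3 SD, set per campaign, cut at about 8.5% in these data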;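 note: 0% = DMSO-only wells as the low control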
Target sequence (P78536 215-824 limits assumed): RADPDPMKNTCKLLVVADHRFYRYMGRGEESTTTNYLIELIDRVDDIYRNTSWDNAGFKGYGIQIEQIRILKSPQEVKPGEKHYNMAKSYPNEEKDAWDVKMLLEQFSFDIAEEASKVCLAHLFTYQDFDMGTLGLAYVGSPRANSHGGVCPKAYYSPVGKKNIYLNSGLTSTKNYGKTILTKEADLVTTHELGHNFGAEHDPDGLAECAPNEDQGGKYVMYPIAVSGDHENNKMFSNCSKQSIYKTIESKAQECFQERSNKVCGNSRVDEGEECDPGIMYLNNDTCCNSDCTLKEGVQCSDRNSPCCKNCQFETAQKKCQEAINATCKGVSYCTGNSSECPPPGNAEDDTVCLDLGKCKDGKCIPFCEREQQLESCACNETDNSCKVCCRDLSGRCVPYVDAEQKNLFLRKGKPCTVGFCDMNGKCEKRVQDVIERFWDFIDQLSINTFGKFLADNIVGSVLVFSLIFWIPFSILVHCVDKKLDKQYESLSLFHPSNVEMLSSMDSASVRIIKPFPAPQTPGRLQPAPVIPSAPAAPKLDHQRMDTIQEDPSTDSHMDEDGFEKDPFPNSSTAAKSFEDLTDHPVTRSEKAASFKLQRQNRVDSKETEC
MPTP inh: inhibitors of mitochondrial permeability transition pore | isolated mouse mitochondria, Ca2+ swelling absorbance, 30 min | inhibition, % at 10 µM | hit rate 1.4% among 360,000 | AID 602449;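 active = inhibition of 50% or more, scaled per plate between neutral and stimulator controls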;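 note: 0% = DMSO wells given calcium and 100% = 1 mM EGTA wells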
MT1-MMP act inh: blocks activation of human MT1-MMP; hit rate 0.061% among 360,000; P50281; AID 651647; GFP/RFP ratio change, % at 20 µM; HT1080 RFP-PRO-GFP cells, GFP/RFP ratio fluorescence, overnight; percent of plate control window, DMSO zero;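 active = GFP/RFP ratio change of at least 30% with cell ATP level not reduced by more than half and red fluorescence within 50% of control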
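Assay system – RFP-PRO-GFP reporter HT1080 cells · Compound dosing – single dose of 20 µM compound, 1% DMSO final · Incubation – overnight compound exposure at 37 °C · Measure – GFP/RFP fluorescence ratio · Benchmarks – DMSO wells and RFP-L50D-GFP cells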
ADAM10 inh: inhibits human ADAM10; inhibition, % at 7 µM; hit rate 0.62% among 370,000; recombinant ADAM10, EDANS/DABCYL FRET peptide cleavage, 3 h;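 active = inhibition above a per-campaign cutoff equal to the mean of compounds falling between control-based bounds plus 3 SD, cut at about 20% in these data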;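 note: 0% = DMSO wells while the 100% control is not disclosed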
SKN-1 block: inhibitors of C. elegans SKN-1; C. elegans VP596 Pgst-4::GFP/RFP ratio, acrylamide-induced, 24 h; inhibition, % at 21.8 µM; hit rate 0.49% among 360,000; AID 624304;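 active = interference check ratio from 0.5 to 1.5 plus GFP to RFP signal ratio inhibition reaching or exceeding a fixed threshold, cut at about 30% in these data, passing the limit was not always enough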
Starred values were filed as active, the others as inactive; i = inactive; · = not tested or not shown.

SMILES	NR3A LBD binder	ADAM17 inh	MPTP inh	MT1-MMP act inh	ADAM10 inh	SKN-1 block
O=C(Cc1c(F)cccc1Cl)Nc1cc(S(=O)(=O)N2CCCCC2)ccc1N1CCOCC1	-2	-4	9	-4	-6	-12
CCN(CC(=O)Nc1c(F)cccc1F)C(=O)/C=C/c1ccc2ccccc2n1	1	-4	1	-4	-5	0
O=C(O)c1ccc(C=NN=C2c3ccccc3-c3ccccc32)cc1	28*	1	0	2	-4	21
Cc1ccc(S(=O)(=O)NC(=O)C2(C)CCN2C(=O)c2ccccc2)cc1 (centres undefined)	·	-2	0	0	-2	8
O=C(CN1C(=O)/C(=C2\SC(=S)N(CCS(=O)(=O)O)C2=O)c2ccccc21)Nc1cccc(Br)c1	12*	4	2	0	6	11
CC(=O)c1cc2c(s1)-c1cc(F)ccc1OC2	1	-355	3	-2	i	-7
O=C(Cc1nnc(NC(=O)Nc2ccccc2)s1)NCc1ccccc1	-2	-1	3	6	-2	6
O=C1Nc2ccc(Br)cc2C12NNc1ccccc1O2 (centres undefined)	25*	0	4	-108	5	6
COc1cccc(NC(=O)c2ccc(S(=O)(=O)N3CCCC3)cc2)c1	1	-1	-1	5	1	1
C=CCNC(=O)c1cc2c(=O)n3ccccc3nc2s1	1	i	0	1	i	41*
COC(=O)c1ccc(NC(=O)C(=O)N2CCN(C(=S)Nc3ccc(C)cc3)CC2)cc1	11*	0	0	1	9	8
O=C(CSc1nc2[nH]c(=O)cc(O)c2s1)Nc1ccc(Cl)c(C(F)(F)F)c1	12*	-6	0	-6	-10	1
N#C/C(=C/c1ccc(N2CCCCC2)o1)C(=O)Nc1ccc(Cl)cc1	12*	-2	1	-226	-4	35
Cc1[nH]n(-c2nc(-c3ccc(Cl)cc3)cs2)c(=O)c1N=Nc1ccc(O)cc1	19*	1	3	9	1	3
COc1cc(OC)cc(C(=O)OC(C)C(=O)NC2CCCc3ccccc32)c1 (centres undefined)	2	0	-2	0	-1	-7
COC(=O)c1ccc(N/N=C/c2cc([N+](=O)[O-])cc(OC)c2O)cc1	30*	-15	1	7	-1	11
COCCCNC(=O)CN(Cc1ccc(Cl)cc1)S(C)(=O)=O	-2	-5	-1	2	0	5
CC(NS(=O)(=O)c1ccc(OCC(=O)N2CCOCC2)c(Cl)c1)c1ccccc1 (centres undefined)	-9	1	-1	2	3	38*
CCOC(=O)[C@]12CCC=C1N(Cc1ccccc1)C(=O)[C@H](CC(=O)N1CCOCC1)C2	·	2	0	0	-10	1
COC(=O)C1=C(C)N=c2s/c(=C/c3cccs3)c(=O)n2C1c1ccc(F)cc1 (centres undefined)	-6	1	1	7	8	35*
CCCOc1ccccc1NC(=O)/C=C/C(N)=O	1	-1	-3	2	-2	14
COc1cc(SC)ccc1C(=O)Nc1nccs1	0	-1	-2	-2	4	44*
O=C(O)C(Cc1c[nH]c2ccccc12)NS(=O)(=O)c1ccc(F)cc1 (centres undefined)	·	-3	2	0	-7	7
COc1ccc(OCCOC(=O)Nc2ccccc2)cc1	33*	1	-1	3	-7	16
O=C(NCc1cccnc1)Nc1ccc(Cl)c(Cl)c1	-6	2	2	6	12	11
SMILES	NR3A LBD binder	ADAM17 inh	MPTP inh	MT1-MMP act inh	ADAM10 inh	SKN-1 block
COc1cccc(NC(=O)CN(C)C(=O)c2cn(-c3ccccc3)nc2-c2cccs2)c1	14*	6	0	1	14	6
COc1cc(C(=O)NCc2ccc(C)cc2)ccc1OC(F)F	12*	-3	1	1	-7	-7
COc1ccc(C(=O)Nc2ccccc2C(=O)N/N=C/c2cccc3ccccc23)cc1	14*	-4	10	-1	-10	-10
CCN(CC(=O)Nc1c(F)cccc1F)C(=O)c1ccc2ccccc2n1	15*	-3	0	12	-9	-16
C[C@@H]1CN([C@H](C)CO)C(=O)Cc2cc(NC(=O)Nc3ccccc3)ccc2O[C@@H]1CN(C)Cc1ccc2c(c1)OCO2	-4	4	0	3	20*	2
Cc1ccc(CSc2ncn(-c3ccccc3)n2)cc1	0	3	2	10	12	10
